In ChEMBL document CHEMBL3414498, “Design and synthesis of 3-(3-((9H-carbazol-4-yl)oxy)-2-hydroxypropyl)-2-phenylquinazolin-4(3H)-one derivatives to induce ACE inhibitory activity” (Eur J Med Chem, 2015) one finds inhibition data, which are given here for seven compounds.

Assay [1] deals with Angiotensin-converting enzyme (Homo sapiens) (UniProt P12821). The assay can be described thus: Inhibition of ACE (unknown origin) at 1 uM using synthetic peptide hippuryl-histidyl-leucine substrate by high-throughput colorimetric screening method relative to lisinopril.
Assay [2] shares this target. The assay can be described thus: Inhibition of ACE (unknown origin) at 0.5 uM to 10 uM uM using synthetic peptide hippuryl-histidyl-leucine substrate by high-throughput colorimetric screening method. In a few lines: (§1)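 ACE activity was followed by the release of hippuric acid from the substrate hippuryl-histidyl-leucine. The released hippuric acid was converted to a yellow product with pyridine and benzene sulfonyl chloride, and the colour was read colorimetrically as absorbance. Each condition was run in triplicate and averaged, with lisinopril as the reference standard.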

The target is the same in assay [3]. The assay can be described thus: Inhibition of ACE (unknown origin) at 1 uM using synthetic peptide hippuryl-histidyl-leucine substrate by high-throughput colorimetric screening method. The method, boiled down:
as §1

Calls of active or inactive are those of the source. The calls are words filed in the database; no cut-off is given here. Bounds are passed on as bounds.

Angiotensin-converting enzyme (Homo sapiens), sequence (P12821 whole entry): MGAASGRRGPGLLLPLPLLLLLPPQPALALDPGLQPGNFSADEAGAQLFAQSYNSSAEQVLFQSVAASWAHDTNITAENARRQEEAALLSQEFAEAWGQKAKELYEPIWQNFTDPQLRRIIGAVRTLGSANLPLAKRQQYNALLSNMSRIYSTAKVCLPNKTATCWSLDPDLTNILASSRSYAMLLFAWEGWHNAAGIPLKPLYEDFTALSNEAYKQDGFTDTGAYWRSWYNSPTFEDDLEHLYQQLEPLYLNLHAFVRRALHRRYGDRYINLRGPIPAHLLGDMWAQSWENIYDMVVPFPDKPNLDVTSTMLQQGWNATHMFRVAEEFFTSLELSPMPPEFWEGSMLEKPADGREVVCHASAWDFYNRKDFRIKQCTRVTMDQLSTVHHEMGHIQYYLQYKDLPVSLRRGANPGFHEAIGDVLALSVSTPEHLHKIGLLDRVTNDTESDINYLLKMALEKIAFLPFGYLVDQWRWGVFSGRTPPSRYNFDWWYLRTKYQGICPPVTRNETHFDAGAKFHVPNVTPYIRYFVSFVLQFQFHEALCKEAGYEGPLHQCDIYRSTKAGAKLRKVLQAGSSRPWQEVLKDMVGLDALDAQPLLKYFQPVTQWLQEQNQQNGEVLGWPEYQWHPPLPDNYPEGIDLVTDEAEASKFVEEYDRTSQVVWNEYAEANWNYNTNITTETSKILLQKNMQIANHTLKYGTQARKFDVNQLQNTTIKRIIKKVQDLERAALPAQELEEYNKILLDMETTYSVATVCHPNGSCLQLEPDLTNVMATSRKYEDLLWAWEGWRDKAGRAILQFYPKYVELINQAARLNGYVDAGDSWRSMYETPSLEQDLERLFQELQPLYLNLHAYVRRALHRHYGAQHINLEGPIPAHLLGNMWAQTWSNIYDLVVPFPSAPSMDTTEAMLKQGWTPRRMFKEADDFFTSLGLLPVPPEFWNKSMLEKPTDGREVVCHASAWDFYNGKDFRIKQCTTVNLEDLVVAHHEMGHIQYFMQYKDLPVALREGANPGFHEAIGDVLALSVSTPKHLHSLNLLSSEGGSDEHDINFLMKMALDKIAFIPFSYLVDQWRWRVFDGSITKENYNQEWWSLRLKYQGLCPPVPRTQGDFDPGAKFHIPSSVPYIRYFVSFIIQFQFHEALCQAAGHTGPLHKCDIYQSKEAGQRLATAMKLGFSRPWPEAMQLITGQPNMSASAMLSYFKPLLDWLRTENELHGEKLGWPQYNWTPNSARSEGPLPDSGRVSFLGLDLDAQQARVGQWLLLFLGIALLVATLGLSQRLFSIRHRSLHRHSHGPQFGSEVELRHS

Usually inhibition stands for the share of the control response that was lost under treatment. Consider `O=c1c2ccccc2nc(C(F)(F)F)n1CC(O)COc1cccc2[nH]c3ccccc3c12` (stereo not drawn), for which the inhibition in assay [1] was 82.9%; in assay [3], over 75%. The inhibition result in assay [2] was “Active”.

In assay [3], `O=c1c2ccccc2nc(-c2ccc([N+](=O)[O-])cc2)n1CC(O)COc1cccc2[nH]c3ccccc3c12` (stereo not drawn) displayed an inhibition of 17%.

As to `O=c1c2ccccc2nc(-c2ccc(Cl)cc2Cl)n1CC(O)COc1cccc2[nH]c3ccccc3c12` (stereo not drawn), in assay [3], the inhibition is 17%.

For the compound `O=c1c2ccccc2nc(-c2ccccc2)n1CC(O)COc1cccc2[nH]c3ccccc3c12` (stereo not drawn), the inhibition in assay [1] was 100%; in assay [3], over 75%. Also, the inhibition entry in assay [2] is “Active”.

In turn, `O=c1c2ccccc2nc(-c2ccc(F)cc2)n1CC(O)COc1cccc2[nH]c3ccccc3c12` (stereo not drawn) displayed an inhibition in assay [3] of 17%.

Consider `Cc1ccc(-c2nc3ccccc3c(=O)n2CC(O)COc2cccc3[nH]c4ccccc4c23)cc1` (stereo not drawn), for which the inhibition is 100% in assay [1] and over 75% in assay [3]. Also, the inhibition entry in assay [2] was “Active”.

In turn, `Cc1nc2ccccc2c(=O)n1CC(O)COc1cccc2[nH]c3ccccc3c12` (stereo not drawn) registered an inhibition in assay [3] of 17%.
